Experimental data collected from several papers.
Compare with care: the assays were run in different laboratories.

O=S(=O)(c1ccc(-c2ccc3nccc(Nc4ccncn4)c3c2)cc1)N1CCOCC1 — Tmax (female BALB/c mouse; brain; intraperitoneal; 10 mg/kg): 15 min
COc1nc(-c2cc(C)c(N[C@@H](C)c3cc(F)cc(F)c3)nn2)ccc1-n1cnc(C)c1 — Tmax (male CD-1 mouse; plasma; intravenous; 1 mg/kg; single dose): 4.98 min
CN1C(=O)c2ccccc2[S@+]([O-])c2ccc(C(=O)NCCc3cccs3)cc21 — Tmax (male C57BL/6 mouse; brain; intraperitoneal; 30 mg/kg; single dose): 15 min
CC(C)(C)c1ccc(O)c(CN(Cc2cc(C(C)(C)C)ccc2O)C2CCC(NC(N)=O)CC2)c1 (centres unmarked) — Tmax (male C57BL/6 mouse; plasma; intraperitoneal; 10 mg/kg; single dose): 15 min
CCc1ccc(Cc2cc([C@@H]3O[C@H](CO)[C@@H](O)[C@H](O)[C@H]3O)cc3c2CCC3)cc1 — Tmax (male C57BL/6 mouse; plasma; oral; 0.3 mg/kg): 30 min
COc1ccc(C(O)COc2ccc(-c3csc(-c4ccc(OCC(O)c5ccc(OC)c(OC)c5)cc4)n3)cc2)cc1OC (centres unmarked) — Tmax (C57BL/6 mouse; plasma; oral; 75 mg/kg): 60 min
COc1ccc(CNc2c3c(nc4ccc(C#N)cc24)CCN(C(C)=O)C3)cc1Cl — Tmax (mouse; plasma; intraperitoneal; 25 mg/kg): 15 min
O=C(c1cc2cc(F)ccc2[nH]1)c1c[nH]c2c(F)cccc12 — Tmax (female mouse; plasma; intraperitoneal; 6 mg/kg): ~15 min
C=CC(=O)N1CC2CC(n3nc(-c4ccc(C(=O)Nc5ccccn5)cc4)c4c(N)ncnc43)CC2C1 (centres unmarked) — Tmax (SCID mouse; plasma; oral; 0.2 mg/kg): 15 min
COc1nc(-c2cc(C)c(N[C@@H](C)c3c(F)cc(F)cc3F)nn2)ccc1-n1cnc(C)c1 — Tmax (male CD-1 mouse; plasma; oral; 5 mg/kg; single dose): 120 min
Cc1cc(Nc2ccc3ccccc3c2)n2ncnc2n1 — Tmax (male Swiss mouse; plasma; oral; 50 mg/kg; single dose): 30 min
CC(C)Oc1c(NC(=O)c2ccc(NC(=O)[C@H](CC(N)=O)NC(=O)c3ccc(NC(=O)c4ccc(C#N)cc4)cc3)cc2)ccc(C(=O)Nc2ccc(C(=O)O)cc2)c1O — Tmax (male CD-1 mouse; plasma; subcutaneous; 5 mg/kg; single dose): 100 min
CSc1cc(Oc2ccnc3[nH]c(=O)cnc23)ccc1NC(=O)Nc1cc(C(C)(C)C)nn1-c1ccccc1 — Tmax (BALB/c mouse; plasma; intravenous; 2 mg/kg): 60 min
COC(=O)CN(CCCc1ccccc1)CC(=O)N[C@@H](Cc1c[nH]cn1)c1nc(C)no1 — Tmax (male C57BL/6 mouse; plasma; intraperitoneal; 30 mg/kg): 10 min
CS(=O)(=O)CCNCc1ccc(-c2ccc3ncnc(Nc4ccc(OCc5cccc(F)c5)c(Cl)c4)c3c2)o1 — Tmax (nude mouse; plasma; oral; 50 mg/kg; single dose): 60 min
CNCCN(C)c1cc(C#N)cc(CCc2cc(C)cc(N)n2)c1 — Tmax (male BALB/c mouse; plasma; oral; 10 mg/kg): 15 min
CNC(=O)[C@H](Cc1c[nH]cn1)NC(=O)CN(CCCc1ccccc1)CC(=O)OC — Tmax (male C57BL/6 mouse; plasma; intraperitoneal; 30 mg/kg): 10 min
Cc1ccc(NC(=O)c2ccc(CN3CCN(C)CC3)cc2)cc1Nc1nccc(-c2cncc(-c3oncc3C)c2)n1 — Tmax (male C57BL/6 mouse; brain; oral; 100 mg/kg/day): 120 min
CCc1cc(OC)c2nccc(N3CCc4c(cc(Cn5ccnc5)cc4-c4cn(C)nc4C(F)(F)F)C3=O)c2c1 — Tmax (male CD-1 mouse; plasma; oral; 50 mg/kg): 42 min
Cc1ncsc1-c1ccc(CNC(=O)[C@@H]2C[C@@H](O)CN2C(=O)[C@@H](NC(=O)CCCCCCCCCCCC(=O)NCCCCC#Cc2cccc(-c3nn(-c4nc(C(=O)O)cs4)c(CC4CC4)c3Cc3ccc(S(N)(=O)=O)cc3)c2)C(C)(C)C)cc1 — Tmax (male Swiss mouse; plasma; intraperitoneal; 5 mg/kg; single dose): 480 min
Cc1cc(C)cc(NC(=O)c2cnn(-c3ccc(C(C)C)cc3)c2C2CCNCC2)c1 — Tmax (SCID mouse; plasma; oral; 50 mg/kg; single dose): ~300 min
OC[C@H]1O[C@@H](c2ccc(Cl)c(Cc3ccc(O[C@H]4CCOC4)cc3)c2)[C@H](O)[C@@H](O)[C@@H]1O — Tmax (CD-1 mouse; plasma; intravenous; 5 mg/kg): 4.8 min
CC(C)c1cnn2c(NCc3ccccc3)cc(NC[C@H]3CCNC[C@@H]3O)nc12 — Tmax (male CD-1 mouse; plasma; oral): 120 min
CN1CCC[C@H](CN2c3ccccc3Sc3ccccc32)C1.Cl — Tmax (mouse; plasma; intraperitoneal; 32 mg/kg; single dose): 60 min
CNC(=O)c1cc(Oc2ccc(NC(=O)Nc3ccc(Cl)c(C(F)(F)F)c3)c(F)c2)ccn1 — Tmax (male mouse; plasma; oral; 10 mg/kg; single dose): 162 min
Cc1ccc2cncc(N3CCc4c(cc(Cn5ccnc5)cc4-c4cn(C)nc4C(F)(F)F)C3=O)c2c1 — Tmax (male CD-1 mouse; plasma; oral; 10 mg/kg): 18 min
Cc1cc(Nc2ccc(S(F)(F)(F)(F)F)cc2)n2ncnc2n1 — Tmax (male Swiss mouse; plasma; oral; 100 mg/kg; single dose): 120 min
CNC(=O)c1cc(OC)cc2c(N3CCc4c(cc(Cn5ccnc5)cc4-c4cn(C)nc4C(F)(F)F)C3=O)ccnc12 — Tmax (male CD-1 mouse; plasma; oral; 50 mg/kg): 48 min
CC=Cc1ccc(O)c(OC)c1 — Tmax (mouse; plasma; intranasal; 100 mg/kg): 5 min
